# Laboratory results from ChEMBL document CHEMBL1122883, “An interdisciplinary approach to the design of new structures active at the beta-adrenergic receptor. Aliphatic oxime ether derivatives” (J Med Chem, 1985).
# How the values were obtained:
# [1] = target: Beta-1 adrenergic receptor (Cavia porcellus) (UniProt B0FL73); assay: (§1) Antagonistic activity against beta-1 adrenergic receptor of isolated guinea pig atria; type: functional
# In short: (§2)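 Antagonism was assessed from dose–response curves to noradrenaline and isoprenaline obtained before and after a 20 min contact period with the test antagonist. Each agonist was allowed to act until maximal response.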
# [2] = target: Beta-1 adrenergic receptor (Cavia porcellus) (UniProt B0FL73); assay: Specific antagonistic activity difference against beta-1 adrenergic receptor of isolated guinea pig atria; type: functional
# [3] = target: Beta-2 adrenergic receptor (Cavia porcellus) (UniProt Q8K4Z4); assay: Antagonistic activity against beta-2 adrenergic receptor of isolated guinea pig tracheal strips; type: functional, tissue-based; settings: Trachea
# In short: (§3)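 Tracheal strips from male adult guinea pigs (300–350 g) in Krebs–Henseleit with ascorbic acid (0.1 mg/mL) and phentolamine (0.1 μg/mL), 37 °C, 95% O2–5% CO2. Strips were under 0.5 g tension, stabilized 30 min, and given steady tone with carbachol 5 × 10^-7 M. Isotonic recording. Agonist dose–response curves to noradrenaline and isoprenaline were run before and after 20 min antagonist contact.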
# [4] = target: Beta-1 adrenergic receptor (Cavia porcellus, UniProt B0FL73); assay: as §1; type: functional; settings: read-out: pA2 (converted); in short: as §2
# [5] = target: Beta-2 adrenergic receptor (Cavia porcellus) (UniProt Q8K4Z4); assay: Specific antagonistic activity difference against beta-2 adrenergic receptor of isolated guinea pig tracheal strips; type: functional
# [6] = target: Beta-2 adrenergic receptor (Cavia porcellus, UniProt Q8K4Z4); assay: Antagonistic activity against beta-2 adrenergic receptor on isolated guinea pig tracheal strips; type: functional, tissue-based, Trachea; settings: read-out: pA2 (converted); in short: as §3
# [7] = target: Beta-1 adrenergic receptor (Cavia porcellus) (UniProt B0FL73); assay: […] activity against beta-1 adrenergic receptor on isolated guinea pig atria; type: functional; in short: as §2
# [8] = target: Beta-1 adrenergic receptor (Cavia porcellus) (UniProt B0FL73)
# [9] = target: Beta-1 adrenergic receptor (Cavia porcellus) (UniProt B0FL73); assay: Stimulating activity against beta-1
# In short: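 Agonist given until maximal response was reached, building dose–response curves. Affinity expressed as pD2, calculated by the Ariëns–Van Rossum method.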
# Beta-2 adrenergic receptor (Cavia porcellus), sequence (Q8K4Z4 whole entry, looked up): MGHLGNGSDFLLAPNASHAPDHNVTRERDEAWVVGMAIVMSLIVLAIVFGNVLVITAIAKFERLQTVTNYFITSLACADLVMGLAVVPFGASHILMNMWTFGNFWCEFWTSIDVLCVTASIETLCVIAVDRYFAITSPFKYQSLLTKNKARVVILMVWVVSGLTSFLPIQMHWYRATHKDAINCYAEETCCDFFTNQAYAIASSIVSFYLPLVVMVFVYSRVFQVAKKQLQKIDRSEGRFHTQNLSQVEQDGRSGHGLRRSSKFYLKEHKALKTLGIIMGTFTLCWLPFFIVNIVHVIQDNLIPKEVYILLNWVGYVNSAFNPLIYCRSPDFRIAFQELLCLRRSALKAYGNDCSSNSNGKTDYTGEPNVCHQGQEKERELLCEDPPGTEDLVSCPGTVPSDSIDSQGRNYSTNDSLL
# Beta-2 adrenergic receptor, sequence (Q8K4Z4 whole entry): as the sequence (Q8K4Z4 whole entry, looked up) above
# Beta-1 adrenergic receptor (Cavia porcellus), sequence (B0FL73 1-467): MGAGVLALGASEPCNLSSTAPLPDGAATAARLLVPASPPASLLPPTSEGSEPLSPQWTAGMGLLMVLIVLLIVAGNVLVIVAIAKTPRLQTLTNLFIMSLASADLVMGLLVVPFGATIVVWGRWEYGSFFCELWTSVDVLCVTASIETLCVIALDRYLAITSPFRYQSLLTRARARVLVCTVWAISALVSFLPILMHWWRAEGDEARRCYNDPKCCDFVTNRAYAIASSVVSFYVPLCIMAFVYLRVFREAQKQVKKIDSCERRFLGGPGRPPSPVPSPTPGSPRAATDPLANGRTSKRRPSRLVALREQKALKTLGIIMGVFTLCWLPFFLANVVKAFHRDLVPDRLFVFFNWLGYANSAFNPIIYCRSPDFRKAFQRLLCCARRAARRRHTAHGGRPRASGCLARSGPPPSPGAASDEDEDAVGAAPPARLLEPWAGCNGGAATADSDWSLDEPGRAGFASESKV
# Beta-1 adrenergic receptor, sequence (B0FL73 whole entry): as the sequence (B0FL73 1-467) above
SMILES,pA10 [1],pA2 - pA10 [2],pA10 [3],Kb [4] [nM],pA2 - pA10 [5],Kb [6] [nM],pD2 [7],pD2 [8],pD2 [9]
CCCC(CCC)=NOCC(O)CNC(C)C (centres undefined),4.13,0.55,7.49,20900,0.714,6.31,–,–,–
OCc1ccc(O)c(O)c1,–,–,–,–,–,–,8.44,–,–
CCC(CC)=NOCC(O)CNC(C)(C)C (centres undefined),5.19,0.71,7.14,1260,0.84,10.5,–,–,–
CCC(CC)=NOCC(O)CNC(C)C (centres undefined),5.24,0.78,7.57,955,0.81,4.17,–,–,–
COc1ccc(OC)c(C(O)C(C)NC(C)(C)C)c1 (centres undefined) [BUTOXAMINE],3.98,0.37,5.96,44700,0.93,129,–,–,–
CC(C)(C)NCC(O)CON=C1CCCCC1 (centres undefined),4.3,0.78,6.81,8320,0.6,38.9,–,–,–
CCCC(CCC)=NOCC(O)CNC(C)(C)C (centres undefined),4.48,0.85,7.93,4680,0.69,2.4,–,–,–
CC(C)NCC(O)CON=C1CCCC1 (centres undefined),3.81,0.8,6.09,24500,0.71,155,–,–,–
CC(C)(C)NCC(O)CON=C1CCCC1 (centres undefined),3.58,0.69,5.88,53700,0.88,174,–,–,–
CC(C)NCC(O)CON=C1CCCCC1 (centres undefined),3.88,0.82,6.64,20000,0.5,72.4,–,–,–
CC(C)NCC(O)CON=C(C(C)C)C(C)C (centres undefined),3.88,0.89,7.62,17000,0.9,3.02,–,6.08,–
CC(C)C(=NOCC(O)CNC(C)(C)C)C(C)C (centres undefined),3.94,0.9,6.82,14500,0.82,22.9,–,–,6.12
